# PubChem BioAssay AID1515 (The Scripps Research Institute Molecular Screening Center, 2009)
# The whole screen tested about 220,000 compounds, of which about 440 (0.2%) were called active.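 Rule for the calls: active = inhibition above the campaign mean of all tested compounds plus 3 SD (cut at about 14% in these data); inactive = the rest.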 Only a selection was taken, and actives are over-represented in it overall.
# Biological target: Serine hydrolase RBBP9 (Homo sapiens) (UniProt O75884)
# Assay: human RBBP9 inhibitors, primary screen, biochemical, fluorescence polarization, FP-Rh probe, HTS (AID 1515);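 note: plate controls were DMSO wells with RBBP9 for no effect and wells lacking RBBP9 protein for full effect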
# Conditions: recombinant RBBP9, FP-Rh probe fluorescence polarization; at 7.94 µM; active compounds read high
# Procedure, shortened: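 Measured by: FP readout at 525/598 nm; material: recombinant human RBBP9; also added: Serine-hydrolase probe FP-Rh, 375 nM pre-mixing; medium: Tris buffer pH 8.0, NaCl, Pluronic; replication: one well per compound; doses: one concentration, 7.94 µM nominal, 0.794% DMSO; timing: preincubation 30 min plus labeling 45 min at 25 °C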
# Serine hydrolase RBBP9 (Homo sapiens), sequence (O75884 whole entry, looked up): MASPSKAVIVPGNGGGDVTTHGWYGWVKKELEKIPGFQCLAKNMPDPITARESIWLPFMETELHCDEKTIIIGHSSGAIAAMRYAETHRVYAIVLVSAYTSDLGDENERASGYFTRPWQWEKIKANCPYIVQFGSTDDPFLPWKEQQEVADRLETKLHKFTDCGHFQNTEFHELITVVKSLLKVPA
row,SMILES,inhibition
1,CC(=O)Nc1ccc(NC(=S)NC(=O)c2ccc([N+](=O)[O-])c(C)c2)cc1,6.76% (inactive)
2,COc1ccccc1P(=O)(c1ccccc1)c1ccccc1NC(C)=O (configuration not stated),4.53% (inactive)
3,CC(C)(C)C(=O)NC(NC(=S)Nc1ccc(S(N)(=O)=O)cc1)C(Cl)(Cl)Cl (configuration not stated),-7.24% (inactive)
4,CCOC(=O)C1=C(N)N2C(=O)C(C)SC2=C(C(=O)OCC)C1c1cc(OC)c(OC)c(OC)c1 (configuration not stated),4.66% (inactive)
5,O=C(O)c1ccccc1-c1ccccc1C(=O)Nc1nccs1,-2.01% (inactive)
6,COc1ccc(-c2noc(CN(C)S(=O)(=O)c3ccc(C)cc3)n2)cc1,-9.12% (inactive)
7,Cc1c(NC(=O)CCC2CCCCC2)cc(C(=O)N2CCOCC2)cc1[N+](=O)[O-],7.08% (inactive)
8,Cc1nc(SCC(=O)N2CC(=O)Nc3ccccc32)c2c(C)c(C)sc2n1,-7.82% (inactive)
9,O=C(CSCc1ccccc1)N1CCc2ccccc21,-3.54% (inactive)
10,Cc1ccc(-c2nc(C#N)c(NCCCn3ccnc3)o2)cc1,-5.98% (inactive)
11,CC(C)OCC(O)CN1CCN(C(c2ccccc2)c2ccccc2)CC1 (configuration not stated),2.7% (inactive)
12,CC(C)NC(=O)C(=O)NCCCOC(C)C,-0.43% (inactive)
13,COCCn1nnnc1C(c1cc2ccc(OC)cc2[nH]c1=O)N1CCc2ccccc2C1 (configuration not stated),5.71% (inactive)
14,O=C(Nc1nc(-c2cccnc2)cs1)c1ccccc1F,-5.59% (inactive)
15,CC(C)(C)C1CCC(C(=O)Nc2cccnc2)CC1 (configuration not stated),-3.33% (inactive)
16,Cc1ccnc(Nc2nc3ccccc3s2)n1,-1.41% (inactive)
17,Cc1ccc(C(=O)N2CCN(S(=O)(=O)N3CCOCC3)CC2)cc1,0.85% (inactive)
18,CCOc1ccc(N2C(=O)CN(c3cccc4ccccc34)C2=S)cc1,-4% (inactive)
19,Cc1ccc(C(O)P(=O)(OC(C)C)c2ccc(N(C)C)cc2)cc1 (configuration not stated),-1.11% (inactive)
20,CCn1c(CNC(=O)c2ccccc2)nnc1SCC(=O)N1CCN(c2ccccc2)CC1,-8.71% (inactive)
21,Cc1cc(C(=O)OCC(=O)Nc2nnc(C(C)C)s2)c2ccccc2n1,-5.01% (inactive)

row,SMILES,inhibition
1,Cc1ccc2cc(CCNC(=O)c3c(-c4ccccc4Cl)noc3C)c(=O)[nH]c2c1,-1.48% (inactive)
2,CC(C)c1ccc2c(c1)c(SC(C)(C)C)c(CC(C)(C)C(=O)O)n2Cc1ccc(Cl)cc1,5.23% (inactive)
3,Cc1ccnc(-n2sc3ccccc3c2=O)n1,43.2% (active)
4,COc1ccc(N2C(=O)C3CCCN3C2c2cccs2)cc1 (configuration not stated),-3.07% (inactive)
5,Brc1cc(/C=N/n2cnnc2)oc1Br,-14.7% (inactive)
6,CCOc1ccc2nc(NCCNC(=O)C(C)(C)C)c(C)cc2c1,-3.3% (inactive)
7,Nn1c(Cc2cccc3ccccc23)nnc1SCC(=O)N1CC(=O)Nc2ccccc21,15.1% (active)
8,Cc1nnc(SC(C(=O)Nc2cc(Cl)cc(Cl)c2)c2ccccc2)[nH]c1=O (configuration not stated),-10.7% (inactive)
9,COc1ccc(-n2nnnc2SCc2nc(N)nc(N3CCOCC3)n2)cc1,14.8% (active)
10,COc1ccc(N2C(=O)C3CCCN3C2c2cc(OC)c(OC)cc2OC)cc1 (configuration not stated),14.8% (active)
11,COc1ccc(CCC(=O)OCC(=O)Nc2ccc(C)c(S(=O)(=O)N(C)C)c2)cc1,-1.71% (inactive)
12,O=C(c1ccc(F)cc1)N1CCC(n2nnc3ccccc32)CC1,1.82% (inactive)
13,CN(C)c1ccc(C=NCCc2ccc(S(N)(=O)=O)cc2)cc1,-3.47% (inactive)
14,Cc1cc([N+](=O)[O-])nn1Cc1ccc(F)cc1,16.8% (active)
15,O=C1CC(c2ccccc2)=NN1c1ccc([N+](=O)[O-])cc1,-12.2% (inactive)
16,O=C(CN1CCN(c2ccc(Cl)cc2)CC1)NCc1cccs1,-5.55% (inactive)
17,CCOC(=O)C1=C(CC)OC(N)=C(C#N)C1c1ccc(F)cc1F (configuration not stated),-1.24% (inactive)
18,O=C(C1CCCO1)N1CCN(C(=S)Nc2cccc(Cl)c2)CC1 (configuration not stated),-9.39% (inactive)
19,Cc1cc(CO)nn1-c1ccc([N+](=O)[O-])cc1,-1.67% (inactive)
20,CCS(=O)(=O)c1ccc(O)c(NC(=O)COc2ccc(Cl)cc2)c1,-5.54% (inactive)
21,CCOc1ccc2[nH]c(=O)c(C(c3nnnn3CCOC)N3CCOCC3)cc2c1 (configuration not stated),15.5% (active)
